Activity calls are given as the source filed them. No cut-off for these calls is given here.
Key:
[1] = test system: Mus musculus; assay: Neurotoxicity in Albino mouse at 300 mg/kg, ip after 4 hrs by RotaRod test; assay type: toxicity, organism-based; parameters: dose 300 mg/kg, route intraperitoneal; conditions: in vivo
In short: (§1)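 Phase I protocol of the NINCDS antiepileptic drug development programme in albino mice, covering MES, subcutaneous pentylenetetrazole (metrazol) and rotarod neurotoxicity. Doses were 30, 100 and 300 mg/kg, read at 1/2 h and 4 h. One animal per dose and time point, scored as 0/1 (no activity) or 1/1 (noticeable activity).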

[2] = test system: Mus musculus; assay: Anticonvulsant activity against metrazole-induced seizures in Albino mouse at 300 mg/kg, ip after 30 mins by scMet assay; assay type: functional, organism-based; parameters: dose 300 mg/kg; in short: as §1
[3] = test system: Mus musculus; assay: Anticonvulsant activity in Albino mouse by MES test at 300 mg/kg, ip after 30 mins; assay type: functional, organism-based; parameters: dose 300 mg/kg; in short: as §1
[4] = test system: Mus musculus; assay: Anticonvulsant activity against metrazole-induced seizures in Albino mouse at 30 mg/kg, ip after 30 mins by scMet assay; assay type: functional, organism-based; parameters: dose 30 mg/kg; in short: as §1
[5] = test system: Mus musculus; assay: Anticonvulsant activity in Albino mouse by MES test at 30mg/kg, ip after 30 mins; assay type: functional, organism-based; in short: as §1
[6] = test system: Mus musculus; assay: Anticonvulsant activity against metrazole-induced seizures in Albino mouse at 100 mg/kg, ip after 4 hrs by scMet assay; assay type: functional, organism-based; parameters: dose 100 mg/kg; in short: as §1
[7] = test system: Mus musculus; assay: Anticonvulsant activity in Albino mouse at 300 mg/kg, ip after 4 hrs by MES test; assay type: functional, organism-based; parameters: dose 300 mg/kg; in short: as §1
[8] = test system: Mus musculus; assay: Antidepressant activity in Albino mouse assessed as duration of immobility at 10 mg/kg, ip by forced-swimming test; assay type: functional; conditions: route intraperitoneal
In short: (§2)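 Porsolt forced-swim test in albino mice. Drug given ip at 0.5 ml/20 g body weight, 1 h before testing. Controls received 1% aqueous Tween 80. Each mouse was placed singly in a water-filled Plexiglas cylinder for 6 min. Immobility (floating upright with only slight movements to stay afloat) was timed over the last 4 min.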

[9] = test system: Mus musculus; assay: Anticonvulsant activity against metrazole-induced seizures in Albino mouse at 300 mg/kg, ip after 4 hrs by scMet assay; assay type: functional, organism-based; parameters: dose 300 mg/kg; in short: as §1
[10] = test system: Mus musculus; assay: Neurotoxicity in Albino mouse at 300 mg/kg, ip after 30 mins by RotaRod test; assay type: toxicity, organism-based; parameters: dose 300 mg/kg, route intraperitoneal; conditions: in vivo, 0.5 h; in short: as §1
[11] = test system: Mus musculus; assay: Anticonvulsant activity in Albino mouse at 100 mg/kg, ip after 4 hrs by MES test; assay type: functional, organism-based; parameters: dose 100 mg/kg; in short: as §1
[12] = test system: Mus musculus; assay: Anticonvulsant activity against metrazole-induced seizures in Albino mouse at 100 mg/kg, ip after 30 mins by scMet assay; assay type: functional, organism-based; parameters: dose 100 mg/kg; in short: as §1
[13] = test system: Mus musculus; assay: Antidepressant activity in Albino mouse assessed as duration of immobility at 10 mg/kg, ip by forced-swimming test relative to control; assay type: functional; conditions: route intraperitoneal; in short: as §2
[14] = test system: Mus musculus; assay: Neurotoxicity in Albino mouse at 100 mg/kg, ip after 30 mins by RotaRod test; assay type: toxicity, organism-based; parameters: dose 100 mg/kg, route intraperitoneal; conditions: in vivo, 0.5 h; in short: as §1
[15] = test system: Mus musculus; assay: Anticonvulsant activity against metrazole-induced seizures in Albino mouse at 30 mg/kg, ip after 4 hrs by scMet; assay type: functional, organism-based; parameters: dose 30 mg/kg; in short: as §1
[16] = test system: Mus musculus; assay: Anticonvulsant activity in Albino mouse by MES test at 100 mg/kg, ip after 30 mins; assay type: functional, organism-based; parameters: dose 100 mg/kg; in short: as §1
[17] = test system: Mus musculus; assay: Anticonvulsant activity in Albino mouse at 30 mg/kg, ip after 4 hrs by MES test; assay type: functional, organism-based; parameters: dose 30 mg/kg; in short: as §1
[18] = test system: Mus musculus; assay: Neurotoxicity in Albino mouse at 30 mg/kg, ip after 30 mins by RotaRod test; assay type: toxicity, organism-based; parameters: dose 30 mg/kg, route intraperitoneal; conditions: in vivo, 0.5 h; in short: as §1
[19] = test system: Mus musculus; assay: Neurotoxicity in Albino mouse at 30 mg/kg, ip after 4 hrs by RotaRod test; assay type: toxicity, organism-based; parameters: dose 30 mg/kg, route intraperitoneal; conditions: in vivo; in short: as §1
[20] = test system: Mus musculus; assay: Neurotoxicity in Albino mouse at 100 mg/kg, ip after 4 hrs by RotaRod test; assay type: toxicity, organism-based; parameters: dose 100 mg/kg, route intraperitoneal; conditions: in vivo; in short: as §1

**Q.** `CNC(=S)N1N=C(c2ccco2)CC1c1ccccc1` (stereo not given) was tested. Which Activity [1] did it give?
**A.** The Activity was “Not Active”.

**Q.** What about the Activity [2] of the same compound?
**A.** Its Activity is “inactive”.

**Q.** And the Activity [3]?
**A.** The Activity was “inactive”.

**Q.** What about the Activity [4] of the same compound?
**A.** Its Activity is “inactive”.

**Q.** What about the Activity [5] of the same compound?
**A.** Its Activity is “inactive”.

**Q.** What about the Activity [6] of the same compound?
**A.** Its Activity is “inactive”.

**Q.** What about the Activity [7] of the same compound?
**A.** Its Activity is “inactive”.

**Q.** And the Activity [8]?
**A.** The Activity was 201 s.

**Q.** What about the Activity [9] of the same compound?
**A.** The Activity was “inactive”.

**Q.** And the Activity [10]?
**A.** The Activity was “Not Active”.

**Q.** What about the Activity [11] of the same compound?
**A.** The Activity was “inactive”.

**Q.** What about the Activity [12] of the same compound?
**A.** Its Activity is “inactive”.

**Q.** And the Activity [13]?
**A.** Its Activity is -4.28%.

**Q.** What about the Activity [14] of the same compound?
**A.** The Activity was “Not Active”.

**Q.** And the Activity [15]?
**A.** Its Activity is “inactive”.

**Q.** And the Activity [16]?
**A.** Its Activity is “inactive”.

**Q.** And the Activity [17]?
**A.** Its Activity is “inactive”.

**Q.** What about the Activity [18] of the same compound?
**A.** The Activity was “Not Active”.

**Q.** What about the Activity [19] of the same compound?
**A.** Its Activity is “Not Active”.

**Q.** And the Activity [20]?
**A.** Its Activity is “Not Active”.

— ChEMBL document CHEMBL1143773, “Synthesis and studies on antidepressant and anticonvulsant activities of some 3-(2-furyl)-pyrazoline derivatives” (Eur J Med Chem, 2007)
